Assay results published in ChEMBL document CHEMBL3797160, “Discovery of novel diaryl urea derivatives bearing a triazole moiety as potential antitumor agents” (Eur J Med Chem, 2016).

How the values were obtained:
HT-29 [1] = experiment: Antiproliferative activity against human HT-29 cells after 72 hrs by MTT assay; format: functional, cell-based; conditions: HT-29, 72 h
Procedure, shortened: (§1)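 MTT assay. Cells grown in MEM with 10% FBS. About 4 × 10³ cells per well were plated and left 24 h at 37 °C in 5% CO₂. Compounds were then added for a further 72 h. MTT was added to a final 5 µg/mL for 4 h at 37 °C. Formazan was dissolved in DMSO and read at 492 nm against a 630 nm reference. Each line was tested three times, and IC50 is the average of at least three determinations.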

[2] = Cytotoxicity against human WI38 cells after 72 hrs by MTT assay; format: cell-based; conditions: WI-38, 72 h; procedure, shortened: as §1
MDA-MB-231 = experiment: Antiproliferative activity against human MDA-MB-231 cells after 72 hrs by MTT assay; format: functional, cell-based; conditions: MDA-MB-231, 72 h; procedure, shortened: as §1
[3] = Antiproliferative activity against human H460 cells after 72 hrs by MTT assay; format: functional, cell-based; conditions: NCI-H460, 72 h; procedure, shortened: as §1
HT-29 [4] = experiment: Induction of apoptosis in human HT-29 cells assessed as viable cells 2 uM after 48 hrs by annexin V/propidium iodide staining based flow cytometric analysis (reference value: 92.1 %); format: functional
HT-29 [5] = experiment: Induction of apoptosis in human HT-29 cells assessed as necrotic cells at 5 uM after 48 hrs by annexin V/propidium iodide staining based flow cytometric analysis (reference value: 3.66 %); format: functional
[6] = biological target: Vascular endothelial growth factor receptor 2 (Homo sapiens) (UniProt P35968); conditions: at 10 µM;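 note: kinase activity read out by mobility shift assay after 1 h of incubation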
Sequence of Vascular endothelial growth factor receptor 2 (Homo sapiens) (P35968 whole entry): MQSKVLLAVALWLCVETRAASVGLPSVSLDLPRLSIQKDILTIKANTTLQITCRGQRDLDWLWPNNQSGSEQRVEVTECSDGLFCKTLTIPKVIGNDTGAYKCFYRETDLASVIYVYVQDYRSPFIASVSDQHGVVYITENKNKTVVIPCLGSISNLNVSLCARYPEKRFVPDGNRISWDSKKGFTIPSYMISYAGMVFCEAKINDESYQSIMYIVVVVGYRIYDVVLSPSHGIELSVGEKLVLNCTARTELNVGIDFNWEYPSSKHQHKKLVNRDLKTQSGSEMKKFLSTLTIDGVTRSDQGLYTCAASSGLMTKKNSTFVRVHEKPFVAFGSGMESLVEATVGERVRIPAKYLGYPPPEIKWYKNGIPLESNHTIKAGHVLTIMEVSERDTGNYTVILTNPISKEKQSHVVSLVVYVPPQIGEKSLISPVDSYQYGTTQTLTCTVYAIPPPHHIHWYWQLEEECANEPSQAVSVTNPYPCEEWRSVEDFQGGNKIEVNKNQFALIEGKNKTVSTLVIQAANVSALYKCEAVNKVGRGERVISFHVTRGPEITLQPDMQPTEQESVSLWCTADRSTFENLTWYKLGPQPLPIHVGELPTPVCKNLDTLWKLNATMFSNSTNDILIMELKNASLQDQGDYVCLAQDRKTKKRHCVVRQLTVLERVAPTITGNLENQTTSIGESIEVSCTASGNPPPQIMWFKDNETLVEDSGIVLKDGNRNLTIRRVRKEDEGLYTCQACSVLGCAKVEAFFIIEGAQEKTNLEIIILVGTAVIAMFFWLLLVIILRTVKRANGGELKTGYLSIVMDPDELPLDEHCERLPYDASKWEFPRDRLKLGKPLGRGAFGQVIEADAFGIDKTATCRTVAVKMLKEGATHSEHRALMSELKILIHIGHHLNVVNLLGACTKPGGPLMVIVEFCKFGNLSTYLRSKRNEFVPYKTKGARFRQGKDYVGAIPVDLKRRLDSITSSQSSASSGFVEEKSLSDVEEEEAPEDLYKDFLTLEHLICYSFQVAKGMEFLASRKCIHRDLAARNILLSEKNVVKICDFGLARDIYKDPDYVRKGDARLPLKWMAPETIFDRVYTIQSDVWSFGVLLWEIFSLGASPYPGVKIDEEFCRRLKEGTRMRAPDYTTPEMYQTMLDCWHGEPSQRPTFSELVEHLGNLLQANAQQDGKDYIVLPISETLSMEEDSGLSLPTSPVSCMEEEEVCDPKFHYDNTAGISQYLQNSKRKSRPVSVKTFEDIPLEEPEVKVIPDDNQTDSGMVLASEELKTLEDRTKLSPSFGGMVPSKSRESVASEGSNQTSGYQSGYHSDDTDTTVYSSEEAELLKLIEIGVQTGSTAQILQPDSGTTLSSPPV

[7] = biological target: Mast/stem cell growth factor receptor Kit (Homo sapiens) (UniProt P10721); experiment: Inhibition of c-KIT (unknown origin) at 10 uM after 1 hr by mobility shift assay
Sequence of Mast/stem cell growth factor receptor Kit (Homo sapiens) (P10721 whole entry): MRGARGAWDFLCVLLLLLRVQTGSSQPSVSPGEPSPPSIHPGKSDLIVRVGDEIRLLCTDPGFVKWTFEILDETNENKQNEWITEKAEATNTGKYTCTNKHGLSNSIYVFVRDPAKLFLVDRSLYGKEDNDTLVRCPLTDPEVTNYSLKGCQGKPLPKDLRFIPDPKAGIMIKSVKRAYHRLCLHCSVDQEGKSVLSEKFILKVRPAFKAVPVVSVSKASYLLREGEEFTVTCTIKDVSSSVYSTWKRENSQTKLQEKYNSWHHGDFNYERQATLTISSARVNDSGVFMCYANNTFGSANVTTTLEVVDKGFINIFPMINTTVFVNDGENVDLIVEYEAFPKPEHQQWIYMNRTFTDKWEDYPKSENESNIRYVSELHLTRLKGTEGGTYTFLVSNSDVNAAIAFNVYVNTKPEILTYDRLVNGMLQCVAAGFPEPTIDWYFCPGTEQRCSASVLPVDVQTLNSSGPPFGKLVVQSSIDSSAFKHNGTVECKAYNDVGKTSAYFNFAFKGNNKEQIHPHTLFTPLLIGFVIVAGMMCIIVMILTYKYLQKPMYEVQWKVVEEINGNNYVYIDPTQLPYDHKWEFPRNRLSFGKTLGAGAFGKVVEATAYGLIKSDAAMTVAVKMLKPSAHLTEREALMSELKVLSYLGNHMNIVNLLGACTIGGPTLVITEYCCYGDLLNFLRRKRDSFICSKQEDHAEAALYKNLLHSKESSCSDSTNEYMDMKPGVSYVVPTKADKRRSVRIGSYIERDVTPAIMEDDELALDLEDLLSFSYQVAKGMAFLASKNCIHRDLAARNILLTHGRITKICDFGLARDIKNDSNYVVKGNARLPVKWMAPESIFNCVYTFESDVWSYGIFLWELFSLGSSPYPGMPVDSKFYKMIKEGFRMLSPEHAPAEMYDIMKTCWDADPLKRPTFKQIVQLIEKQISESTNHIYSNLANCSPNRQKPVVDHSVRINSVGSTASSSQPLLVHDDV
Procedure, shortened: (§2)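 Mobility shift kinase assay. Compounds were diluted in DMSO and then in kinase buffer, and tested in duplicate wells with enzyme and peptide substrate. Incubation was 1 h at 28 °C before stop buffer was added.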

HT-29 [8] = experiment: Induction of apoptosis in human HT-29 cells assessed as late apoptotic cells at 2 uM after 48 hrs by annexin V/propidium iodide staining based flow cytometric analysis (reference value: 2.49 %); format: functional
HT-29 [9] = experiment: Induction of apoptosis in human HT-29 cells assessed as late apoptotic cells at 1 uM after 48 hrs by annexin V/propidium iodide staining based flow cytometric analysis (reference value: 2.49 %); format: functional
HT-29 [10] = experiment: Induction of apoptosis in human HT-29 cells assessed as viable cells 5 uM after 48 hrs by annexin V/propidium iodide staining based flow cytometric analysis (reference value: 92.1 %); format: functional
HT-29 [11] = experiment: Induction of apoptosis in human HT-29 cells after 48 hrs by annexin V/propidium iodide staining based flow cytometric analysis; format: functional, cell-based
HT-29 [12] = experiment: Induction of apoptosis in human HT-29 cells assessed as early apoptotic cells at 2 uM after 48 hrs by annexin V/propidium iodide staining based flow cytometric analysis (reference value: 1.72 %); format: functional
[13] = biological target: Receptor-type tyrosine-protein kinase FLT3 (Homo sapiens) (UniProt P36888); experiment: Inhibition of FLT3 (unknown origin) at 10 uM after 1 hr by mobility shift assay; procedure, shortened: as §2
Sequence of Receptor-type tyrosine-protein kinase FLT3 (Homo sapiens) (P36888 whole entry): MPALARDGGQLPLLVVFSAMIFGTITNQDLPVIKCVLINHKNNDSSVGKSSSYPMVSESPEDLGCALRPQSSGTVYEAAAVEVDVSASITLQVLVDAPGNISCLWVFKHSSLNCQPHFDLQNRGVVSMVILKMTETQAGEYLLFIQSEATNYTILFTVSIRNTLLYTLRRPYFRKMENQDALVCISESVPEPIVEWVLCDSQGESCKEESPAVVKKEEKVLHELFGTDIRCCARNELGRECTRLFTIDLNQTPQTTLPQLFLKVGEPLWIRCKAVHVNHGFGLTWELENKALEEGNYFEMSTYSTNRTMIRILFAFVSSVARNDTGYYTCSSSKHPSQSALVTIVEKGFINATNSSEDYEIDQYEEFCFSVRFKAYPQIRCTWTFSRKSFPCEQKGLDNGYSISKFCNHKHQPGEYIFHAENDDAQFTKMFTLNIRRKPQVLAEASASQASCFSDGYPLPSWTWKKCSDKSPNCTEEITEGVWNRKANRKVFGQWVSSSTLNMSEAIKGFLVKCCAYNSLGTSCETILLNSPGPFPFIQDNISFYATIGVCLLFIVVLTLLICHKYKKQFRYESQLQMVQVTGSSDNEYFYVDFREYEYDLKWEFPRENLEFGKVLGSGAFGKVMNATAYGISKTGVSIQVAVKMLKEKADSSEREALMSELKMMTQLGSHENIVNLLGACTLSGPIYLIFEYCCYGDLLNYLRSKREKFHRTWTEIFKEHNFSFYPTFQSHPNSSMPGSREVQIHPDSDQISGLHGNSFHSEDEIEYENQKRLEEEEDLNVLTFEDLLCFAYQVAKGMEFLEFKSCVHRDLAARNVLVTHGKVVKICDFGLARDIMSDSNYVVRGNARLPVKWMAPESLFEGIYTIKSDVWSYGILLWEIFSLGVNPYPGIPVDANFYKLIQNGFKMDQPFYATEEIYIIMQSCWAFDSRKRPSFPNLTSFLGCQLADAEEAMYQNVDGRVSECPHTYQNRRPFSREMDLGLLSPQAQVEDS

HT-29 [14] = experiment: Induction of apoptosis in human HT-29 cells assessed as early apoptotic cells at 5 uM after 48 hrs by annexin V/propidium iodide staining based flow cytometric analysis (reference value: 1.72 %); format: functional
HT-29 [15] = experiment: Induction of apoptosis in human HT-29 cells assessed as necrotic cells at 1 uM after 48 hrs by annexin V/propidium iodide staining based flow cytometric analysis (reference value: 3.66 %); format: functional
HT-29 [16] = experiment: Induction of apoptosis in human HT-29 cells assessed as early apoptotic cells at 1 uM after 48 hrs by annexin V/propidium iodide staining based flow cytometric analysis (reference value: 1.72 %); format: functional
HT-29 [17] = experiment: Induction of apoptosis in human HT-29 cells assessed as necrotic cells at 2 uM after 48 hrs by annexin V/propidium iodide staining based flow cytometric analysis (reference value: 3.66 %); format: functional
HT-29 [18] = experiment: Induction of apoptosis in human HT-29 cells assessed as late apoptotic cells at 5 uM after 48 hrs by annexin V/propidium iodide staining based flow cytometric analysis (reference value: 2.49 %); format: functional
HT-29 [19] = experiment: Induction of apoptosis in human HT-29 cells assessed as viable cells at 1 uM after 48 hrs by annexin V/propidium iodide staining based flow cytometric analysis (reference value: 92.1 %); format: functional; conditions: HT-29, 48 h, read-out: Activity
[20] = biological target: Proto-oncogene tyrosine-protein kinase receptor Ret (Homo sapiens) (UniProt P07949); experiment: Inhibition of RET (unknown origin) at 10 uM after 1 hr by mobility shift assay; procedure, shortened: as §2
Sequence of Proto-oncogene tyrosine-protein kinase receptor Ret (Homo sapiens) (P07949 whole entry): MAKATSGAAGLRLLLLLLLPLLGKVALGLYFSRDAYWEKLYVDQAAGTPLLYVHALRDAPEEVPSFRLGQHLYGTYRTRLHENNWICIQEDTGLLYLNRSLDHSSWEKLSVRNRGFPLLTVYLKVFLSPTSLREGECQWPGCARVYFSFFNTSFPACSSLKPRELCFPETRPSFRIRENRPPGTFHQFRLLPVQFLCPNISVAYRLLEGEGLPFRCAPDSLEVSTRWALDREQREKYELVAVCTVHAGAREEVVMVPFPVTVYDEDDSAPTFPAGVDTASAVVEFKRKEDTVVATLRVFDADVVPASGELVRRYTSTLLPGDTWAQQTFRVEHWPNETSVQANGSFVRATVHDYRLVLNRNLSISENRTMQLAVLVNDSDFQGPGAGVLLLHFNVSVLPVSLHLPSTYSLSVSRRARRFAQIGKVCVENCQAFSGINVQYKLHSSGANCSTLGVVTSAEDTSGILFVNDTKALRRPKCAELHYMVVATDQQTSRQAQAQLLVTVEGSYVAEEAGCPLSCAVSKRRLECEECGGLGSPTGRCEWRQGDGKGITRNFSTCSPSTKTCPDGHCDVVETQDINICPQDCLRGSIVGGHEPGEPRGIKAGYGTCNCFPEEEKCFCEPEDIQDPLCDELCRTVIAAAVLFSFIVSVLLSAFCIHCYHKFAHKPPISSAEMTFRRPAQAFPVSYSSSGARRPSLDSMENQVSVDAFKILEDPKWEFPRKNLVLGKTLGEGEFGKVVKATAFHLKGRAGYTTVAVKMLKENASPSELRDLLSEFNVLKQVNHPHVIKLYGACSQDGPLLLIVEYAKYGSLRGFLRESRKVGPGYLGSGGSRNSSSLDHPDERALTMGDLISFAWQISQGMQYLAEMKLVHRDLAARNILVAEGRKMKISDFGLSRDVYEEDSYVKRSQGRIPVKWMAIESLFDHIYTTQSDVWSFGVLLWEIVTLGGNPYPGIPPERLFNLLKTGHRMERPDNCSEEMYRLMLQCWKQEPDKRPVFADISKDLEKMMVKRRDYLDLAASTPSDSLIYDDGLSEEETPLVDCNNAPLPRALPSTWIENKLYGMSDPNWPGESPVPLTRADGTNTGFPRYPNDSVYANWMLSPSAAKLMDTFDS

Row | IC50 (HT-29 [1]) [µM] | IC50 (MDA-MB-231) [µM] | inhibition [6] [%] | inhibition [7] [%] | inhibition [13] [%] | inhibition [20] [%] | SMILES | IC50 [2] [µM] | IC50 [3] [µM] | other results
1 | > 50 | 9.68 | – | – | – | – | Cn1ncnc1-c1cc(Oc2ccc(NC(=O)Nc3cccc(C(F)(F)F)c3)cc2F)ccn1 | 22.4 | 11.6 | –
2 | 3.59 | 1.79 | – | – | – | – | CCN(CC)CCn1cnnc1-c1cc(Oc2ccc(NC(=O)Nc3ccc(Cl)cc3Cl)cc2F)ccn1 | 4.28 | 5.38 | –
3 | 10.9 | > 50 | – | – | – | – | O=C(Nc1ccc(Oc2ccnc(-c3nncn3C3CC3)c2)c(F)c1)Nc1ccc(Cl)c(C(F)(F)F)c1 | – | > 50 | –
4 | 0.9 | 1.54 | 10 | 79.9 | 84.9 | 84.4 | CCN(CC)CCn1cnnc1-c1cc(Oc2ccc(NC(=O)Nc3ccc(Cl)c(C(F)(F)F)c3)cc2F)ccn1 | 6.73 | 0.85 | Activity (HT-29 [4]): 66.4%; Activity (HT-29 [5]): 8.59%; Activity (HT-29 [8]): 13.2%; Activity (HT-29 [9]): 8.34%; Activity (HT-29 [10]): 43.3%; Activity (HT-29 [11]): Dose-dependent effect; Activity (HT-29 [12]): 14.4%; Activity (HT-29 [14]): 10.6%; Activity (HT-29 [15]): 7.44%; Activity (HT-29 [16]): 3.92%; Activity (HT-29 [17]): 6.03%; Activity (HT-29 [18]): 37.5%; viability at 1 µM (HT-29 [19]): 80.3%
5 | 2.86 | 8.28 | 0 | 56.7 | 38.5 | 42.3 | O=C(Nc1ccc(Oc2ccnc(-c3nncn3CCCN3CCOCC3)c2)c(F)c1)Nc1ccc(Cl)c(C(F)(F)F)c1 | 9.65 | 3.23 | –
6 | 0.63 | 0.72 | 11.5 | 66.5 | 61 | 72.1 | CCN(CC)CCn1cnnc1-c1cc(Oc2ccc(NC(=O)Nc3cccc(C(F)(F)F)c3)cc2F)ccn1 | 6.92 | 9.87 | –
7 | 0.72 | 8.32 | 26.9 | 74 | 52.2 | 63.3 | CN(C)CCn1cnnc1-c1cc(Oc2ccc(NC(=O)Nc3ccc(F)c(Cl)c3)cc2F)ccn1 | 7.58 | 1.58 | –
8 | 0.98 | 13.3 | 62.8 | 69.9 | 69.2 | 85.6 | CN(C)CCCn1cnnc1-c1cc(Oc2ccc(NC(=O)Nc3cccc(C(F)(F)F)c3)cc2F)ccn1 | 11.6 | 1.79 | –
9 | 3.62 | > 50 | – | 3.9 | 13.5 | 17.6 | CN(C)CCn1cnnc1-c1cc(Oc2ccc(NC(=O)Nc3ccc(F)c(F)c3)cc2F)ccn1 | > 50 | 9.05 | –
10 | 0.5 | 34 | 2.7 | 40.4 | 59.6 | 1.9 | CCN(CC)CCn1cnnc1-c1cc(Oc2ccc(NC(=O)Nc3ccc(F)c(Cl)c3)cc2F)ccn1 | 28.7 | 7.39 | –
11 | 1.21 | 25.2 | 20.3 | 63.1 | 44.3 | 30.9 | CN(C)CCCn1cnnc1-c1cc(Oc2ccc(NC(=O)Nc3ccc(F)c(F)c3)cc2F)ccn1 | 15.3 | 1.08 | –
12 | 1.4 | 7.88 | 10.9 | 69.9 | 86.9 | 79.3 | CN(C)CCCn1cnnc1-c1cc(Oc2ccc(NC(=O)Nc3ccc(Cl)c(C(F)(F)F)c3)cc2F)ccn1 | 7.91 | 1.68 | –
13 | 2.57 | 5.32 | – | – | – | – | Cn1cnnc1-c1cc(Oc2ccc(NC(=O)Nc3ccc(Cl)c(C(F)(F)F)c3)cc2F)ccn1 | 9.85 | 2.31 | –
14 | 3.41 | 11.6 | – | – | – | – | CCN(CC)CCn1cnnc1-c1cc(Oc2ccc(NC(=O)Nc3ccccc3C(F)(F)F)cc2F)ccn1 | 23.5 | > 50 | –
15 | 1.89 | 7.96 | 6 | – | – | – | CN(C)CCn1cnnc1-c1cc(Oc2ccc(NC(=O)Nc3ccc(Cl)cc3Cl)cc2F)ccn1 | 10.4 | 4.35 | –
16 | 3.02 | 6.47 | – | – | – | – | Cn1cnnc1-c1cc(Oc2ccc(NC(=O)Nc3cccc(C(F)(F)F)c3)cc2F)ccn1 | 12.6 | 1.27 | –
17 | 12.4 | > 50 | – | – | – | – | Cn1ncnc1-c1cc(Oc2ccc(NC(=O)Nc3ccc(Cl)c(C(F)(F)F)c3)cc2F)ccn1 | > 50 | > 50 | –
18 | 15.7 | – | – | – | – | – | O=C(Nc1ccc(Oc2ccnc(-c3nncn3CCCN3CCOCC3)c2)c(F)c1)Nc1ccccc1C(F)(F)F | – | – | –
19 | 16.2 | > 50 | – | – | – | – | O=C(Nc1ccc(Oc2ccnc(-c3nncn3CCCN3CCOCC3)c2)c(F)c1)Nc1ccc(F)c(Cl)c1 | – | 16.2 | –
20 | 3.13 | 40.5 | 1.7 | – | – | – | CN(C)CCCn1cnnc1-c1cc(Oc2ccc(NC(=O)Nc3ccccc3C(F)(F)F)cc2F)ccn1 | 28.6 | 10.9 | –
21 | 1.47 | 16.4 | 2.7 | 60.5 | 42.2 | 77.7 | CN(C)CCn1cnnc1-c1cc(Oc2ccc(NC(=O)Nc3cccc(C(F)(F)F)c3)cc2F)ccn1 | 11.2 | 2.15 | –
22 | 3.37 | 3.08 | – | 95.6 | 98.5 | 97 | CNC(=O)c1cc(Oc2ccc(NC(=O)Nc3ccc(Cl)c(C(F)(F)F)c3)cc2)ccn1 [SORAFENIB] | 8.42 | 2.25 | –
23 | 0.89 | 14.2 | 35 | 71 | 72.1 | 45.5 | CN(C)CCCn1cnnc1-c1cc(Oc2ccc(NC(=O)Nc3ccc(F)c(Cl)c3)cc2F)ccn1 | 5.37 | 1.27 | –
24 | 1.24 | 41.3 | 0 | 27.7 | 39 | 7.1 | CCN(CC)CCn1cnnc1-c1cc(Oc2ccc(NC(=O)Nc3ccc(F)c(F)c3)cc2F)ccn1 | > 50 | 14.8 | –
25 | 0.88 | 1.07 | 0 | 70.4 | 66.3 | 74.1 | CN(C)CCn1cnnc1-c1cc(Oc2ccc(NC(=O)Nc3ccc(Cl)c(C(F)(F)F)c3)cc2F)ccn1 | 3.76 | 1.15 | –
26 | 0.68 | 7.49 | 11.3 | – | – | – | CN(C)CCCn1cnnc1-c1cc(Oc2ccc(NC(=O)Nc3ccc(Cl)cc3Cl)cc2F)ccn1 | 3.26 | 3.68 | –
27 | 3.56 | > 50 | – | 43.5 | 22 | 45.6 | O=C(Nc1ccc(Oc2ccnc(-c3nncn3CCCN3CCOCC3)c2)c(F)c1)Nc1ccc(Cl)cc1Cl | – | – | –
28 | 5.86 | > 50 | 2.2 | 22.7 | 17.6 | 43 | CN(C)CCn1cnnc1-c1cc(Oc2ccc(NC(=O)Nc3ccccc3C(F)(F)F)cc2F)ccn1 | > 50 | > 50 | –
